Source: the EternaBench riboswitch data

Test system: MS2 coat protein
Experiment: apparent Kd, MS2 coat protein; higher = weaker binding; RNA-MaP array; FMN 200 µM where present
How it was run: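 Designs were transcribed by stalled E. coli RNA polymerase on Illumina sequencing-chip clusters. They were titrated with SNAP-549-labelled MS2 coat protein from 0.7 or 1.5 nM, doubling to 3 µM, without and then with constant ligand. Buffer: 100 mM Tris-HCl pH 7.5, 80 mM KCl, 4 mM MgCl2, BSA, DTT, yeast tRNA, Tween-20. Green signal was normalised to red-channel RNA signal and control-cluster median Fmax. Apparent Kd is the median of filtered per-cluster binding-curve fits.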

[1] = designed as: OFF switch for flavin mononucleotide, no ligand
[2] = ligand present: flavin mononucleotide, designed as: OFF switch for flavin mononucleotide
[3] = designed as: ON switch for flavin mononucleotide, no ligand
[4] = ligand present: flavin mononucleotide, designed as: ON switch for flavin mononucleotide

Sequence	apparent Kd [1]	apparent Kd [2]	apparent Kd [3]	apparent Kd [4]
UUCAGCUCGUCAGGAUAUACGUCACUGCUUCGGCAGUGUGGUAAGAUCACAUGAGGAUCACCCAUGUAGAAGGGACGAGCUGAC	13.5 nM	252 nM	–	–
GGUGCAGUGUAGAAGGCAGAUCUGAUUCAGAUCUGAGGAUAUACAUGAGGAUCACCCAUGUUAUGCACCAGCACGAGAGUGCAA	6.28 nM	8.76 nM	–	–
UAAAAGACUAGCAACUAACUCCACAUGAGGAUCACCCAUGUCUAGGAUAUGAGCAGCAAAGCUGCUUAGAAGGAGACGCUAGUC	6.48 nM	6.1 nM	–	–
UUCCUCGUUGUGAGGAUAUCGUCCUCUUUUUGUUACGAGAAGGCACAUGAGGAUCACCCAUGUUUCUUGAUGUU	16.7 nM	42.3 nM	–	–
CGUGUACGAGGAUAUAGAUUGAAUGACAUGAGGAUCACCCAUGUGAUCGAUCUAUUUGAUUUAGAAGGUGUACAUG	14 nM	16.9 nM	–	–
CGCUGUCAUGCAGGAUAUGCAUUGGUUUACAAUGCAGAAGGGCGAUUACAUGAGGAUCACCCAUGUGUAGACAGUGAAGAAGAG	–	–	157 nM	12.9 nM
AUCGAGUAAGGAUAUACAUGAGGAUCACCCAUGUCCGUGAGGUAAGUUUGUGUCCGGCGUAGAAGGUACUGCAU	52.1 nM	121 nM	–	–
CUAUUUUGUGCCUCAUGUACAUGAGGAUCACCCAUGUUAACUUAGGAUAUAUUUAUAUUGUUAGAGUAGAAGGAAGUACAAUUU	30.2 nM	27.1 nM	–	–
AAGAAGUCAGGAUAUGCUAAAGAAAUAAAAAGAAAGAAAGAACAUGAGGAUCACCCAUGUAGAAGGGACAAGAA	42.9 nM	40.6 nM	–	–
ACAUUUAAUACAGGAUAUGUUAGUAUACAGUAGAUUGGUUAUUACAUAAUAACAGAAGGGUAGAACAUGAGGAUCACCCAUGUA	–	–	217 nM	106 nM
ACUUGUUAGUAGAAGGUAGUUAUUAUAUUAAUCAUGUAUACAUGAGGAUCACCCAUGUUGAUUUCUAAGGAUAUACAUCGAUAG	81.4 nM	59 nM	–	–
GUGGUUGUCGUAGGAUAUGUAGGAUAUUCCUACAUGAGGAUCACCCAUGUUCGCAUGGAAGAAGGACGGAAGGACGAUGACCAA	–	–	306 nM	125 nM
CUGCCUUAUGUAGGAUAUGCAUAGCAUUGCUAUGCAGAAGGACAUGAGGAUCACCCAUGUAUGUUAUCAAUACAUAUCUGGCAG	17.5 nM	54.5 nM	–	–
AGGGUAUGAACAUGAGGAUCACCCAUGUACUAGGAAACAAAUGAGGAUAUCGAUAGCAAAGCUAUCGAGAAGGCAUGGGACCCU	–	–	224 nM	51.8 nM
CCUAAGGACACAGGAUAUAGCGUGGUGGCUAGACUCCAACGGCGAGCGGCGCUAGAAGGGUGACCACAUGAGGAUCACCCAUGU	–	–	553 nM	193 nM
ACAUGAGGAUCACCCAUGUAUUCAUAGGAUAUACAACAUGAGUUUCAUUCAUGUAAACAUGUAUUGUAGAAGGAUGUUACAUGU	13.6 nM	15 nM	–	–
GUUGGUUAUGUAGGAUAUGCGAGGCGAGCCUAAGCAGAAGGACAUGAGGAUCACCCAUGUAUUGCGGUCUGCGUUCAGAUCGCU	36.2 nM	156 nM	–	–
AAUAAGCAAGGAUAUACGACGCAGAGCGUCAGUGGGCGAUGACAUGAGGAUCACCCAUGUAGAAGGUGCACAUC	93.9 nM	208 nM	–	–
UCUAUGUAGAUUCAUCAAUACAGUAAGGAUAUGAGAUACAUGAGGAUCACCCAUGUGCAUGUGGAUUAGAAGGUACAAUUAACU	293 nM	188 nM	–	–
UAUUUGUGAGGAUAUGAGUCGUAGAACAAUAGUACUACGUCUCAGAAGGCACAUGAGGAUCACCCAUGUACCUC	17.9 nM	122 nM	–	–
GAUUGACAUGAGGAUCACCCAUGUGAGGAUAUCGGCCGGACCUUGUUAGCUUCCAUCGUGAGAAGGCACAUAGG	30.4 nM	31.5 nM	–	–
UGAGAUGUAGUAGGAUAUCAGGUUACAUGAGGAUCACCCAUGUUAGAUUGGUGGAUAGAUGUUGAUGAGAAGGACUUUUGAGUU	63.5 nM	100 nM	–	–
AUGUCGCUAGGAGGAUAUACAUGAUCUCGCACAUGUACCGCUCACGCCACAUGAGGAUCACCCAUGUAGAAGGCCUAGAGAGGU	18.6 nM	54.8 nM	–	–
GGAUGACAAAGUCAUCCAUAACGAACAUGAGGAUCACCCAUGUAGGAUAUGCUACUCAAAGAGUAGCAGAAGGACAUGUGCCUU	36 nM	239 nM	–	–
GACUGACAUGAGGAUCACCCAUGUAUUCGAGCAUGAGGAUAUAUGACUCGUCAUCGGCGGAUAGAAGGCAUGGUUG	–	–	162 nM	212 nM
AAAUUCAGAGGAUAUGCGCAUAGAUAAGACUUUGUUUCUUAACAUGAGGAUCACCCAUGUAGAAGGCUGUACCC	17.9 nM	20.1 nM	–	–
CGCUCUAUAUAUAAGGCAAGAAUCAGAAGGCGUUACAUGAGGAUCACCCAUGUUUUGUAUAGUAACGAGGAUAUGAUAUGAGCG	15.3 nM	15.1 nM	–	–
AUCAGCUCGGCAGGAUAUACGUCACUGCGUCAGCAGUGUGGUAAGAUCACAUGAGGAUCACCCAUGUAGAAGGGACGAGCUGAU	11.4 nM	74.5 nM	–	–

Sequence	apparent Kd [1]	apparent Kd [2]	apparent Kd [3]	apparent Kd [4]
UUGGACGUCGUAGGAUAUGUAGGAUAUUCCUACAUGAGGAUCACCCAUGUUGACAUAGAAGAAGGACAGAAGGACGAUGUCCAU	–	–	88.3 nM	4.86 nM
UAACCGCAGCAGAAGGGACGUCGGGUGGACUAGUCAGGAUAUGCAUGCCGGCAUAGACAUGAGGAUCACCCAUGUACGAGUGGC	–	–	347 nM	87.5 nM
GUGUACAGAGGAUAUAUAUGAGCUAGGAAACUAGCAAACUCACAUGAGGAUCACCCAUGUAGAAGGCUGUACAC	29.4 nM	156 nM	–	–
UGUCGGAGCAGAGGAUAUUACAUGAGGAUCACCCAUGUAUGAACCAAUAGCUGGAAACAGUAAUGUAAGAAGGCUGCUCCGACA	7.33 nM	76.2 nM	–	–
GUCGGAAACGACAAGUAGCAAUCGGAGGAUAUUCAUUAAAACAUGAGGAUCACCCAUGUAAAUUGGGAGAAGGCCGAUUGCUAC	–	–	17.8 nM	5.31 nM
GCAGAUCACGUGAGGAUAUCGUCUACCUCGGUAGUCGAGAAGGCACAUGAGGAUCACCCAUGUGAGUGUUCUGC	20.1 nM	19.5 nM	–	–
AAAGUGUAAGGAUAUGCUGCUCGUCACUUGCGUGAUGAGUAGCAGAAGGUACAUGAGGAUCACCCAUGUAAAGA	32.3 nM	40.6 nM	–	–
GUCAGCUCGUGAGGAUAUACAUGUGCUGGAUACAGCACUAUUAAAUUCACAUGAGGAUCACCCAUGUAGAAGGCACGAGCUGAU	15.6 nM	17.8 nM	–	–
AUGGGACAUGAGGAUCACCCAUGUUAGGAUAUCUCCUUAGUAACGAUCAGGCUAUAGGAGAGAAGGAACGGUCC	258 nM	272 nM	–	–
ACUAUACGAGGAUAUACUGUCGGGCCUCGGACAUAAAUAAGACAUGAGGAUCACCCAUGUAGAAGGCGUUUACU	25.6 nM	46 nM	–	–
ACGUGUCGUGUAGGAUAUGACACAGGAAACUGGUCAGAAGGACAUGAGGAUCACCCAUGUAGAGUGUGUAAGGAUGACGUAUGC	52 nM	199 nM	–	–
UUUUUACAUGAGGAUCACCCAUGUCAGGAUAUCCUUAUAUUUUAUUAUUUUAUUUUUUGGAGAAGGGACUAUUA	367 nM	225 nM	–	–
GCACGAUCCUCAGGAUAUCACUGAAACAUGAGGAUCACCCAUGUGCGCAGAUGAGAAGGGAGGACUCCGUCUGACUAAAUGUUA	–	–	109 nM	10.6 nM
GAGCGAGGGACAGGAUAUGCGGCGAAACUCUCCGCAGAAGGGUCGACAUGAGGAUCACCCAUGUCCUUACGCUCCAAGUAGAGG	–	–	132 nM	397 nM
CCCUCACAUGAGGAUCACCCAUGUUAGGAUAUCCACCGUUGAUGGUGCCGAAUCGGUAGGAGAAGGAACAUACA	23.2 nM	54.6 nM	–	–
UGAGCAUGAGGAUAUACUUGGCGUGCGUGAGCACGAGGUUUACAUGAGGAUCACCCAUGUAGAAGGCAUGUUCU	18.2 nM	51.6 nM	–	–
UAAUAAAACGAUCGGCGGUCCAUACAUGAGGAUCACCCAUGUAGAAGGCACUCUACAAAGUAGAGUGAGGAUAUACAAGAUCGA	15 nM	258 nM	–	–
UGGUACAUGGGAGGAUAUAGGUUGAUAACAUGAGGAUCACCCAUGUUAAAUAAGCCGAGAGGCUACUAGAAGGCCCAUGUACCU	–	–	4.73 nM	4.75 nM
AACAGGACAGGAUAUACAUGAGGAUCACCCAUGUAGGAAACAAGCAGAGUACCAAAAAGUAGAAGGGUCAUGGA	60.2 nM	79.5 nM	–	–
AGUUAAUAUCGAGGAUAUGUCUAGACACAUGAGGAUCACCCAUGUAUGUGUAUAGAAGGCGAUAUUAACAGCAUGUUACAUGCA	–	–	40.2 nM	16.7 nM
CGCAACAUACAGAAGGAGUAAUUUAGAAGUGUACUAGGAUAUGUUUACAUGAGGAUCACCCAUGUCGAUGGGUAAAUAGUUGCG	988 nM	437 nM	–	–
AUACUCAUGUAAGGAUAUGCAGCCGAAACGGCUGCAGAAGGUACUAUAAUACAUGAGGAUCACCCAUGUCAAAAUAAAAUAGUC	–	–	63.5 nM	22.9 nM
GUCAGCUCGUGAGGAUAUACAACACUGCUUCGGCAGUGUAUUAAGAUCACAUGAGGAUCACCCAUGUAGAAGGCACGCGCUGAU	12.9 nM	292 nM	–	–
AUUUAAUUUAAUAAGAUCACAUGAGGAUCACCCAUGUAUAUAUAGGAUAUCAGCUCGAAUAGAGCUGAGAAGGAUAUAUACUAU	326 nM	323 nM	–	–
GUAUCUCACUGAGGAUAUUUACGAUUAGUGUAGACAUGAGGAUCACCCAUGUGGCGUUAGUCACGGGAGAAGGCAGUGCGAUAC	–	–	114 nM	20 nM
GGGAAACAUGAGGAUCACCCAUGUCAGGAUAUGAUACUAUGUACUUCGGUACAUAGUAUCAGAAGGGACAUCAU	73.8 nM	204 nM	–	–
AGCAUGUAAGGAUAUGCAACACGACGUUCAAUCGUCGUGCCGCAGAAGGUACAUGAGGAUCACCCAUGUGCUCC	104 nM	129 nM	–	–
